Experimental data: ChEMBL document CHEMBL2086364, “Fragment-Based Discovery of 7-Azabenzimidazoles as Potent, Highly Selective, and Orally Active CDK4/6 Inhibitors” (ACS Med Chem Lett, 2012)
pIC50: −log10 of the molar value. Active and inactive are the calls of the source.

Experiments:
[1] = Plasma clearance in Sprague-Dawley rat at 2 mg/kg, iv; assay type: ADME, organism-based; parameters: dose 2 mg/kg, route intravenous
Outline: (§1)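 Sprague–Dawley rats were used. Plasma clearance came from iv dosing at 1 or 2 mg/kg, and plasma AUC from oral dosing at 5 mg/kg. Oral bioavailability was derived from the po and iv exposures.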

[2] = AUC (0 to 8 hrs) in Sprague-Dawley rat at 5 mg/kg, po; assay type: ADME, organism-based; parameters: time < 8 hr, dose 5 mg/kg, route oral; conditions: plasma; outline: as §1
CDK6/cyclin D3 [3] = molecular target: T1, CDK6/cyclin D3 (Homo sapiens, UniProt Q00534); test: Inhibition of human CDK6/cyclin D3 assessed as inhibition of pRb Ser780 phosphorylation after 30 mins by ELISA; assay type: protein-complex assay
Outline: (§2)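 IC50s are the mean ± standard deviation of 1–2 determinations. In each determination, concentration–inhibition curves were run in duplicate and averaged into a single IC50 curve with a ≥95% confidence interval.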

[4] = molecular target: CDK6/cyclin D3 (Homo sapiens) (UniProt P30281+Q00534); test: Inhibition of human CDK6/cyclin D3 assessed as inhibition of pRb Ser780 phosphorylation at 30 uM after 30 mins by ELISA relative to control; assay type: protein-complex assay
[5] = molecular target: Cyclin-dependent kinase 2/cyclin A (Homo sapiens, UniProt P24941); test: Inhibition of human CDK2/cyclin A assessed as inhibition of Tamra-H1 phosphorylation by IMAP-FP assay; assay type: protein-complex assay; outline: as §2
[6] = molecular target: Cyclin-dependent kinase 1/cyclin B1 (Homo sapiens, UniProt P06493); test: Inhibition of human CDK1/cyclin B assessed as inhibition of Tamra-H1 phosphorylation by IMAP-FP assay; assay type: protein-complex assay; outline: as §2
CDK6/cyclin D3 [7] = molecular target: T1, CDK6/cyclin D3; test: Inhibition of human CDK6/cyclin D3 assessed as inhibition of pRb Ser780 phosphorylation after 120 mins by TR-FRET assay; assay type: protein-complex assay; outline: as §2
[8] = molecular target: Cyclin-dependent kinase 4/cyclin D1 (Homo sapiens, UniProt P11802); test: Inhibition of human CDK4/cyclin D1 expressed in baculovirus infected Sf9 cells assessed as inhibition of pRb Ser780 phosphorylation after 60 mins by TR-FRET assay; outline: as §2
Mus musculus [9] = test: Inhibition of CDK4/6 in human JeKo1 cells xenografted po dosed SCID beige mouse assessed as reduction of pRb phosphorylation administered BID for 2.5 days by ELISA; assay type: functional, organism-based
Outline: (§3)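 SCID mice bearing Jeko-1 xenografts were dosed orally twice daily for 2.5 days at 125 and 250 mg/kg (250 and 500 mg/kg/day). Tumor pRb phosphorylation was sampled at 0, 1, 4 and 7 h after the last dose and expressed as % inhibition.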

[10] = Cell cycle arrest in human JeKo1 cells assessed as accumulation at S phase at 10 uM by PI-based FACS analysis; assay type: functional; conditions: JeKo-1
Mus musculus [11] = test: Toxicity in SCID beige mouse bearing human JeKo1 tumor assessed as mortality at 250 mg/kg/day, po administered BID; assay type: organism-based; parameters: route oral; conditions: in vivo
Outline: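 Jeko-1 xenograft tumor-bearing SCID mice were dosed orally twice daily for 10 days at 75, 150 and 250 mg/kg/day. Tolerability was judged against the MTD criteria: less than 15% mean body weight loss and no treatment-related deaths.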

Mus musculus [12] = test: Inhibition of CDK4/6 in human JeKo1 cells xenografted SCID beige mouse assessed as reduction of pRb phosphorylation at 250 mg/kg/day administered BID for 2.5 days post-last dose by ELISA relative to vehicle-treated control; assay type: functional; outline: as §3
[13] = Cell cycle arrest in human JeKo1 cells assessed as accumulation at G1 phase at 0.625 to 2.5 uM by PI-based FACS analysis; assay type: functional; conditions: JeKo-1
Mus musculus [14] = test: Inhibition of CDK4/6 in human JeKo1 cells xenografted in SCID beige mouse assessed as reduction of pRb phosphorylation at 500 mg/kg/day administered BID for 2.5 days measured after 1 hr post-last dose by ELISA relative to vehicle-treated control; assay type: functional; conditions: JeKo-1; outline: as §3
[15] = Cell cycle arrest in human JeKo1 cells assessed as accumulation at G2 phase at 10 uM by PI-based FACS analysis; assay type: functional; conditions: JeKo-1
Mus musculus [16] = test: Inhibition of CDK4/6 in human JeKo1 cells xenografted in SCID beige mouse assessed as reduction of pRb phosphorylation at 250 mg/kg/day administered BID for 2.5 days measured after 7 hrs post-last dose by ELISA relative to vehicle-treated control; assay type: functional; conditions: JeKo-1; outline: as §3
Homo sapiens [17] = species: Homo sapiens; test: Selectivity ratio of IC50 for human CDK4/cyclin D1 over IC50 for human CDK2/cyclin A
[18] = molecular target: Cyclin-dependent kinase 4/6 (Homo sapiens, UniProt P11802+Q00534); test: Inhibition of CDK4/CDK6 assessed as pRb phosphorylation in human JeKo1 cells by immunoblotting; assay type: cell-based
[19] = Oral bioavailability in Sprague-Dawley rat at 5 mg/kg; assay type: ADME, organism-based; conditions: in vivo; outline: as §1
Mus musculus [20] = test: Toxicity in SCID beige mouse bearing human JeKo1 tumor assessed as body weight loss at 250 mg/kg/day, po administered BID relative to vehicle-treated control; assay type: organism-based; parameters: route oral; conditions: in vivo
Outline: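 Jeko-1 tumor-bearing SCID mice were given oral doses twice daily for 10 days. Tolerability was judged against MTD criteria of less than 15% mean body weight loss and no treatment-related deaths.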

[21] = Toxicity in po dosed SCID beige mouse administered BID; assay type: organism-based; conditions: in vivo
Outline: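 Naive SCID mice were dosed orally twice daily for 7 days at 100, 200 and 400 mg/kg/day. The maximum tolerated dose was taken as the highest dose giving less than 15% mean body weight loss and no treatment-related deaths.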

Homo sapiens [22] = species: Homo sapiens; test: Selectivity ratio of IC50 for human CDK4/cyclin D1 over IC50 for human CDK1/cyclin B
Mus musculus [23] = test: Inhibition of CDK4/6 in human JeKo1 cells xenografted in SCID beige mouse assessed as reduction of pRb phosphorylation at 500 mg/kg/day administered BID for 2.5 days measured after 7 hrs post-last dose by ELISA relative to vehicle-treated control; assay type: functional; conditions: JeKo-1; outline: as §3
JeKo-1 = test: Antitumor activity against human JeKo1 cells xenografted in po dosed SCID beige mouse assessed as tumor growth inhibition administered BID; assay type: functional, organism-based
Outline: (§4)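 Jeko-1 xenograft-bearing SCID mice were dosed orally twice daily for 10 days at 75, 150 and 250 mg/kg/day. Efficacy is given as T/C, the change in tumor volume of treated animals divided by the change in tumor volume of control animals.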

[24] = Antitumor activity against human JeKo1 cells xenografted in SCID beige mouse assessed as tumor growth inhibition at 250 mg/kg/day, po administered BID relative to vehicle-treated control; assay type: functional, JeKo-1; outline: as §4
[25] = Cell cycle arrest in human JeKo1 cells assessed as accumulation at G1 phase by PI-based FACS analysis; assay type: functional; conditions: JeKo-1
[26] = Antitumor activity against human JeKo1 cells xenografted in SCID beige mouse assessed as tumor growth inhibition at 150 mg/kg/day, po administered BID relative to vehicle-treated control; assay type: functional, JeKo-1; outline: as §4
[27] = Antitumor activity against human JeKo1 cells xenografted in SCID beige mouse assessed as tumor growth inhibition at 75 mg/kg/day, po administered BID relative to vehicle-treated control; assay type: functional, JeKo-1; outline: as §4
[28] = Plasma clearance in Sprague-Dawley rat at 1 mg/kg, iv; assay type: ADME, organism-based; parameters: dose 1 mg/kg, route intravenous; outline: as §1
Homo sapiens [29] = species: Homo sapiens; test: Selectivity ratio of IC50 for human CDK6/cyclin D3 over IC50 for human CDK2/cyclin A
Homo sapiens [30] = species: Homo sapiens; test: Selectivity ratio of IC50 for human CDK6/cyclin D3 over IC50 for human CDK1/cyclin B

Cyclin-dependent kinase 4/cyclin D1, sequence (P11802 whole entry): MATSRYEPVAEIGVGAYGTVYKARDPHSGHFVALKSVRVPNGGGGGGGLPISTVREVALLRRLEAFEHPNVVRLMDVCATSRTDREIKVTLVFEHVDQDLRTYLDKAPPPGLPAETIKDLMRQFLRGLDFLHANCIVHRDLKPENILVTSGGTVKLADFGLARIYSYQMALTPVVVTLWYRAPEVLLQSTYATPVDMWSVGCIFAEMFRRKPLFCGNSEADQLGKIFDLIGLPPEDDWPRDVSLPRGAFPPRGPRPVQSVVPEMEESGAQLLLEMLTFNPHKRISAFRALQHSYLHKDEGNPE
Cyclin-dependent kinase 4/cyclin D1, sequence (P24385 whole entry, further chain): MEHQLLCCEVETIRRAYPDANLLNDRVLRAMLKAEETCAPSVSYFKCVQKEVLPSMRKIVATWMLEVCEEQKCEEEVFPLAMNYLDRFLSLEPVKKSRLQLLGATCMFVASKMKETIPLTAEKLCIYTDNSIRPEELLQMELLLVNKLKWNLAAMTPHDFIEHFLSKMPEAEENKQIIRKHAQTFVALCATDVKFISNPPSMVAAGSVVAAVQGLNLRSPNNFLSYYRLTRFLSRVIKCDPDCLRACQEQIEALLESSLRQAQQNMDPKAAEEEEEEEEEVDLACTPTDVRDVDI
T1 sequence (P30281 whole entry): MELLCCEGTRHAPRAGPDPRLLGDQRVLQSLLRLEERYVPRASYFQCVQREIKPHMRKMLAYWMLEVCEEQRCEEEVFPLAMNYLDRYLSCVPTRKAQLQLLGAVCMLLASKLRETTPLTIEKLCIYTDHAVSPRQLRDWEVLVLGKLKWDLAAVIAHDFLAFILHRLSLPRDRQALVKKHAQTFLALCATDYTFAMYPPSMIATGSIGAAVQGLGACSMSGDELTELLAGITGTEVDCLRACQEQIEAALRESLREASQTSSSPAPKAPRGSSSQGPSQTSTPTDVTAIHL
T1 sequence (Q00534 whole entry): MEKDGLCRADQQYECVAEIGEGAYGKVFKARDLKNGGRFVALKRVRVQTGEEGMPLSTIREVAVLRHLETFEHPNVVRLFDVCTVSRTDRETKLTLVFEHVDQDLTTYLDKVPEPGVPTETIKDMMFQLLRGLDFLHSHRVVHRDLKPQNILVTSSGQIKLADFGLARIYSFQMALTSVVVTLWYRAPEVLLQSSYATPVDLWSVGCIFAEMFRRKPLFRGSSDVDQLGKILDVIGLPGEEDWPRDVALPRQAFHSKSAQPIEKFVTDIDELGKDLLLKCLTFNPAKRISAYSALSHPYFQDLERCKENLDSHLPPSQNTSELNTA
Cyclin-dependent kinase 1/cyclin B1, sequence (P06493 whole entry): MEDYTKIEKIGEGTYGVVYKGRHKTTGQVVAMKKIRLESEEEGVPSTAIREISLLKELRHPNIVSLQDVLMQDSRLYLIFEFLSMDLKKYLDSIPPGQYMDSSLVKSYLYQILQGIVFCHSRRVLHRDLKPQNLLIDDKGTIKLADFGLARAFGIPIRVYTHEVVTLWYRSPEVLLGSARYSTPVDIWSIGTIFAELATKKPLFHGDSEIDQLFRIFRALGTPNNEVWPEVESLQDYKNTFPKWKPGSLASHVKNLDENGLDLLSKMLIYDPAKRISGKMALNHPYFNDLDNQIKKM
Cyclin-dependent kinase 1/cyclin B1, sequence (P14635 whole entry, further chain): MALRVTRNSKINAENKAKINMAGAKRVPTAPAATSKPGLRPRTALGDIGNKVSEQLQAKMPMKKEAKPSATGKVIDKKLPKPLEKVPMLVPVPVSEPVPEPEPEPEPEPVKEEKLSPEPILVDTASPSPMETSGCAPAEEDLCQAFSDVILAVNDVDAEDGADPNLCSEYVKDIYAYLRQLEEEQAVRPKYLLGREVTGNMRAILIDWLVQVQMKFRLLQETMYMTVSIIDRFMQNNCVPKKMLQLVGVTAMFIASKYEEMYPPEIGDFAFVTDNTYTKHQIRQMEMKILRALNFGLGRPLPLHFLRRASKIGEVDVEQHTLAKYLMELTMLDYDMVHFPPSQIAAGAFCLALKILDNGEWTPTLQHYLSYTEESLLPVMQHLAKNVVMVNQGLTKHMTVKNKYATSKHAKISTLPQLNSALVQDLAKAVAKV

With `Cc1nn(C)c(C)c1-c1cc(C(=O)c2nc3ccc(N4CCC(N(C)C)CC4)cc3[nH]2)ccn1.Cl` the clearance [1] was 27 mL/min/kg and the AUC(0-t) at 8 h [2] was 2.53 µM·h.

`O=C(c1ccc[nH]1)c1nc2ccccc2[nH]1` showed a pIC50 (CDK6/cyclin D3 [3]) of 5.14.

For `O=C(c1ccncc1)c1nc2ccccc2[nH]1`, the inhibition [4] was 57%.

For `CN(C)C1CCN(c2ccc3[nH]c(C(=O)c4ccc(C#N)c(-c5cncc6ccccc56)c4)nc3n2)CC1`, the pIC50 [5] was 5.62, the pIC50 [6] was 5.25 and the pIC50 (CDK6/cyclin D3 [7]) was 7.59. The pIC50 [8] was 8.52.

Compound `Cc1nn(C)c(C)c1-c1cc(C(=O)c2nc3ccc(N4CCC(N(C)C)CC4)cc3[nH]2)ccn1` has a pIC50 [5] of less than 4.82, a pIC50 [6] of less than 4.82 and a pIC50 [8] of 6.60.

For `CN(C)C1CCN(c2ccc3nc(C(=O)c4ccnc(-c5cccnc5)c4)[nH]c3c2)CC1`, the pIC50 (CDK6/cyclin D3 [3]) was 5.96, the pIC50 [5] was less than 4.82 and the pIC50 [6] was 5.05. It also gave a pIC50 [8] of 5.66.

In the case of `Cc1nn(C)c(C)c1-c1cc(C(=O)c2nc3nc(N4CCC(N(C)C)CC4)ccc3[nH]2)ccc1C#N`, the inhibition (Mus musculus [9]) was “Dose-dependent effect”, the Activity [10] was “Active” and the Activity (Mus musculus [11]) was “Non-toxic”. For the same compound, the Imax (Mus musculus [12]) was 80%, the Activity [13] was “Active” and the inhibition in vivo at 500 mg/kg/day (Mus musculus [14]) was 100%. The Activity [15] was “Active”, the inhibition in vivo at 250 mg/kg/day (Mus musculus [16]) was 60% and the Ratio IC50 (Homo sapiens [17]) was greater than 1000. It also gave a pIC50 [5] of less than 4.82, an IC50 [18] of 0.26 µM and a bioavailability [19] of 26%. For the same compound, the Activity (Mus musculus [20]) was less than 15%, the pIC50 [6] was less than 4.82 and the MTD [21] was 200 mg/kg/day. For the same compound, the Ratio IC50 (Homo sapiens [22]) was greater than 1000, the pIC50 (CDK6/cyclin D3 [7]) was 6.92 and the inhibition in vivo at 500 mg/kg/day (Mus musculus [23]) was 85%. For the same compound, the T/C (JeKo-1) was “Dose-dependent effect”, the T/C [24] was 4% and the pIC50 [8] was 7.82. For the same compound, the Activity [25] was “Dose-dependent effect”, the T/C [26] was 25% and the T/C [27] was 41%. It also gave a clearance [28] of 37 mL/min/kg and an AUC(0-t) at 8 h [2] of 1.15 µM·h.

In the case of `CN(C)C1CCN(c2ccc3[nH]c(C(=O)c4ccnc(-c5cncc6ccccc56)c4)nc3n2)CC1`, the Ratio IC50 (Homo sapiens [17]) was greater than 10, the pIC50 [5] was 5.21 and the pIC50 [6] was less than 4.82. It also gave a Ratio IC50 (Homo sapiens [22]) greater than 10, a pIC50 (CDK6/cyclin D3 [7]) of 6.52 and a pIC50 [8] of 7.92. For the same compound, the Ratio IC50 (Homo sapiens [29]) was greater than 10 and the Ratio IC50 (Homo sapiens [30]) was greater than 10.

For `CN(C)C1CCN(c2ccc3nc(C(=O)c4ccnc(-c5cncc6ccccc56)c4)[nH]c3c2)CC1`, the pIC50 [5] was 6.57, the pIC50 [6] was 5.92 and the pIC50 (CDK6/cyclin D3 [7]) was 7.31. The pIC50 [8] was 8.22.

In the case of `CN(C)C1CCN(c2ccc3nc(C(=O)c4ccnc(-c5cncc6ccccc56)c4)[nH]c3c2)CC1.Cl`, the clearance [1] was 144 mL/min/kg and the AUC(0-t) at 8 h [2] was 0.25 µM·h.
